Experimental findings from ChEMBL document CHEMBL3046679, “Design, synthesis, and biological activities of arylmethylamine substituted chlorotriazine and methylthiotriazine compounds” (J Agric Food Chem, 2011) are described below.

Usually inhibition stands for how much of the control response was suppressed.

Calls of active or inactive are those of the source. The rule behind the calls is not given here.

The test system of the first assay is Phytophthora infestans. The assay can be described thus: Fungicidal activity against Phytophthora infestans assessed as inhibition of mycelia growth at 200 ppm. It is filed as functional, organism-based.
Conditions: not given
On to `CSc1nc(NCc2ccc(F)cc2)nc(NC(C)C)n1`, for which the inhibition entry was “inactive”.

The next assay concerns Zymoseptoria tritici. The assay can be described thus: Fungicidal activity against Zymoseptoria tritici assessed as inhibition of mycelia growth at 100 ppm. In kind it is functional, organism-based.
Conditions: not given
Turning to `CSc1nc(NCc2ccc(F)cc2)nc(NC(C)C)n1`, the inhibition result was “inactive”.

The subject of another assay is Botrytis cinerea. The assay can be described thus: Fungicidal activity against Botryotinia fuckeliana assessed as inhibition of mycelia growth at 2 ppm. In kind it is functional, organism-based.
Conditions: not given
The method in brief:
(§1)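 Mycelial growth test in 96-well plates: compound incorporated into artificial growth medium at 2 ppm, two replicates per rate. Each well scored 99 for complete, 55 for partial or 0 for no inhibition. Values are the mean across replicates; azoxystrobin and prochloraz used as positive controls.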
For `CSc1nc(NCc2ccc(F)cc2)nc(NC(C)C)n1`, the inhibition entry is “inactive”.

The test system of the next assay is Fusarium graminearum. The assay can be described thus: Fungicidal activity against Fusarium graminearum assessed as inhibition of mycelia growth at 2 ppm. It is filed as functional, organism-based.
Conditions: not given
A digest of the protocol:
as §1
With `CSc1nc(NCc2ccc(F)cc2)nc(NC(C)C)n1`, the inhibition entry was “inactive”.

Another assay has as its system Pythium dissimile. Description: Fungicidal activity against Pythium dissimile assessed as inhibition of mycelia growth at 2 ppm. It is filed as functional, organism-based.
Conditions: not given
A digest of the protocol:
as §1
Take `CSc1nc(NCc2ccc(F)cc2)nc(NC(C)C)n1`: the inhibition result was “inactive”.

A further assay concerns Digitaria sanguinalis. The assay can be described thus: Herbicidal activity against Digitaria sanguinalis (hairy crabgrass) assessed as growth inhibition at 1 kg/ha preemergence treatment by glasshouse test. It is filed as functional. To be noted: pre-emergence, read-out: GI. A digest of the protocol: (§2)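 Glasshouse screen with pre- or postemergence application at 1.0 kg/ha. Result given as percent inhibition of plant growth; norflurazon and glyphosate used as controls.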
With `O=C(O)CNCP(=O)(O)O` [GLYPHOSATE], the inhibition of growth at 1000 g/ha is 0%.
Same read-out and setting: the same measure for `CSc1nc(NCc2ccc(F)cc2)nc(NC(C)C)n1`: 0%.

The subject of another assay is Stellaria media. The assay can be described thus: Herbicidal activity against Stellaria media assessed as growth inhibition at 1 kg/ha preemergence treatment by glasshouse test. It is filed as functional. To be noted: pre-emergence, read-out: GI. The method in brief:
as §2
On to `O=C(O)CNCP(=O)(O)O` [GLYPHOSATE], for which the inhibition of growth at 1000 g/ha came out at 0%.
On the same count and under the same terms, the same measure for `CSc1nc(NCc2ccc(F)cc2)nc(NC(C)C)n1`: 90%.

In the next assay the test system is Lolium perenne. Description: Herbicidal activity against Lolium perenne (perennial ryegrass) assessed as growth inhibition at 1 kg/ha preemergence treatment by glasshouse test. It is filed as functional. To be noted: pre-emergence, read-out: GI. The method in brief:
as §2
Take `O=C(O)CNCP(=O)(O)O` [GLYPHOSATE]: the inhibition of growth at 1000 g/ha came to 0%.
The same measure, in the same setting: the same measure for `CSc1nc(NCc2ccc(F)cc2)nc(NC(C)C)n1`: 50%.

The subject of a further assay is Amaranthus retroflexus. The assay can be described thus: Herbicidal activity against Amaranthus retroflexus assessed as growth inhibition at 1 kg/ha preemergence treatment by glasshouse test. In kind it is functional. To be noted: pre-emergence, read-out: GI. The method in brief:
as §2
As for `O=C(O)CNCP(=O)(O)O` [GLYPHOSATE], the inhibition of growth at 1000 g/ha was 90%.
Regarding `CSc1nc(NCc2ccc(F)cc2)nc(NC(C)C)n1`, the inhibition of growth at 1000 g/ha stood at 100%.

A further assay relates to Digitaria sanguinalis. The assay can be described thus: Herbicidal activity against Digitaria sanguinalis (hairy crabgrass) assessed as growth inhibition at 1 kg/ha postemergence treatment by glasshouse test. To be noted: post-emergence, read-out: GI. In kind it is functional. A digest of the protocol: as §2
For the compound `O=C(O)CNCP(=O)(O)O` [GLYPHOSATE], the inhibition of growth at 1000 g/ha was 90%.
On the same count and under the same terms, next, `CSc1nc(NCc2ccc(F)cc2)nc(NC(C)C)n1`: 80%.

In a further assay the test system is Stellaria media. The assay can be described thus: Herbicidal activity against Stellaria media assessed as growth inhibition at 1 kg/ha postemergence treatment by glasshouse test. In kind it is functional. To be noted: post-emergence, read-out: GI. The method in brief:
as §2
As for `O=C(O)CNCP(=O)(O)O` [GLYPHOSATE], the inhibition of growth at 1000 g/ha was found to be 80%.
On the same count and under the same terms, the same measure for `CSc1nc(NCc2ccc(F)cc2)nc(NC(C)C)n1`: 100%.

The subject of another assay is Lolium perenne. Description: Herbicidal activity against Lolium perenne (perennial ryegrass) assessed as growth inhibition at 1 kg/ha postemergence treatment by glasshouse test. It is filed as functional. To be noted: post-emergence, read-out: GI. The method in brief:
as §2
Regarding `O=C(O)CNCP(=O)(O)O` [GLYPHOSATE], the inhibition of growth at 1000 g/ha was found to be 80%.
As for `CSc1nc(NCc2ccc(F)cc2)nc(NC(C)C)n1`, the inhibition of growth at 1000 g/ha was 80%.

Another assay relates to Amaranthus retroflexus. Description: Herbicidal activity against Amaranthus retroflexus assessed as growth inhibition at 1 kg/ha postemergence treatment by glasshouse test. To be noted: post-emergence, read-out: GI. In kind it is functional. The method in brief: as §2
As to `O=C(O)CNCP(=O)(O)O` [GLYPHOSATE], the inhibition of growth at 1000 g/ha was 90%.
For `CSc1nc(NCc2ccc(F)cc2)nc(NC(C)C)n1`, the inhibition of growth at 1000 g/ha turned out to be 100%.

For a further assay, the system named is Poa annua. The assay can be described thus: Herbicidal activity against Poa annua assessed as growth inhibition at 32 ppm by 96-well plate test. In kind it is functional. To be noted: read-out: GI. The method in brief: (§3)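 96-well plate herbicide screen: Arabidopsis thaliana at 10 ppm and Poa annua at 32 ppm, two replicates. Plates incubated seven days in a controlled-environment cabinet. Each replicate scored 0 (no visible effect) or 99 (herbicidal effect); values are the mean of the two. Atrazine used as reference.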
On to `CNc1cnn(-c2cccc(C(F)(F)F)c2)c(=O)c1Cl` [NORFLURAZONE], for which the inhibition of growth at 32 ppm was 99%.
Same read-out and setting: the same measure for `CSc1nc(NCc2ccc(F)cc2)nc(NC(C)C)n1`: 0%.

For the next assay, the system named is Arabidopsis thaliana. The assay can be described thus: Herbicidal activity against Arabidopsis thaliana assessed as growth inhibition at 10 ppm by 96-well plate test. In kind it is functional. To be noted: read-out: GI. The method in brief:
as §3
Turning to `CNc1cnn(-c2cccc(C(F)(F)F)c2)c(=O)c1Cl` [NORFLURAZONE], the inhibition of growth at 10 ppm was determined as 99%.
On the same count and under the same terms, the same measure for `CSc1nc(NCc2ccc(F)cc2)nc(NC(C)C)n1`: 99%.

In a further assay the test system is Echinochloa crus-galli. Description: Herbicidal activity against Echinochloa crus-galli (barnyard grass) at 1.5 kg/ha postemergence treatment measured after 10 days by glasshouse test. In kind it is functional. To be noted: post-emergence, 240 h. A digest of the protocol: (§4)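 Glasshouse pre/postemergence test, each treatment in triplicate. Above-ground fresh weight measured 10 days after treatment. Result expressed as percent inhibition versus control, from 0 (no control) to 100 (complete control); glyphosate used as positive control.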
With `CSc1nc(NCc2cnc(Br)s2)nc(NC(C)C)n1`, the inhibition at 1500 g/ha was determined as 92%.
Turning to `CC(C)Nc1nc(Cl)nc(NCC2CCCO2)n1` (centres undefined), the inhibition at 1500 g/ha stood at 41.3%.
Still for that read-out and setting: the same measure for `CSc1nc(NCc2ccc(F)cc2)nc(NC(C)C)n1`: 100%.

The next assay relates to Brassica napus. Description: Herbicidal activity against Brassica napus (oilseed rape) at 1.5 kg/ha postemergence treatment measured after 10 days by glasshouse test. To be noted: post-emergence, 240 h. It is filed as functional. A digest of the protocol:
as §4
For `CSc1nc(NCc2cnc(Br)s2)nc(NC(C)C)n1`, the inhibition at 1500 g/ha was 100%.
Same read-out and setting: next, `CC(C)Nc1nc(Cl)nc(NCC2CCCO2)n1` (centres undefined): 100%; `CSc1nc(NCc2ccc(F)cc2)nc(NC(C)C)n1`: 100%.

For another assay, the system named is Echinochloa crus-galli. Description: Herbicidal activity against Echinochloa crus-galli (barnyard grass) at 1.5 kg/ha preemergence treatment measured after 10 days by glasshouse test. In kind it is functional. To be noted: pre-emergence, 240 h. A digest of the protocol: as §4
Turning to `CSc1nc(NCc2cnc(Br)s2)nc(NC(C)C)n1`, the inhibition at 1500 g/ha is 74.6%.
`CC(C)Nc1nc(Cl)nc(NCC2CCCO2)n1` (centres undefined) yielded an inhibition at 1500 g/ha of 46.4%.
In the case of `CSc1nc(NCc2ccc(F)cc2)nc(NC(C)C)n1`, the inhibition at 1500 g/ha turned out to be 21.4%.

In another assay the test system is Brassica napus. Description: Herbicidal activity against Brassica napus (oilseed rape) at 1.5 kg/ha preemergence treatment measured after 10 days by glasshouse test. It is filed as functional. To be noted: pre-emergence, 240 h. A digest of the protocol:
as §4
The compound `CSc1nc(NCc2cnc(Br)s2)nc(NC(C)C)n1` registered an inhibition at 1500 g/ha of 87.1%.
Regarding `CC(C)Nc1nc(Cl)nc(NCC2CCCO2)n1` (centres undefined), the inhibition at 1500 g/ha stood at 100%.
On the same count and under the same terms, the same measure for `CSc1nc(NCc2ccc(F)cc2)nc(NC(C)C)n1`: 100%.

A further assay has as its system Heliothis virescens. The assay can be described thus: Insecticidal activity against Lepidoptera Heliothis virescens (tobacco budworm) assessed as mortality at 1000 ppm by leaf-disk assay. In kind it is functional, organism-based.
Conditions: not given
The method in brief: (§5)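 Leaf-disk assay at 1000 ppm, three replicates. Plates kept 5–9 days in controlled-environment cabinets. Mortality judged against untreated wells: 99 for significant mortality, 0 otherwise. Values are the mean of three; thiamethoxam and indoxacarb used as positive controls.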
In the case of `CSc1nc(NCc2ccc(F)cc2)nc(NC(C)C)n1`, the mortality result was “inactive”.

Another assay relates to Aphididae. The assay can be described thus: Insecticidal activity against Aphididae (aphids) assessed as mortality at 1000 ppm by leaf-disk assay. In kind it is functional, organism-based.
Conditions: not given
A digest of the protocol:
as §5
Consider `CSc1nc(NCc2ccc(F)cc2)nc(NC(C)C)n1`, for which the mortality result is “inactive”.
